Measured values from different studies.
Protocols differ between the studies behind these lines.
SLC6A2: Sodium-dependent noradrenaline transporter (SLC6A2, Homo sapiens, UniProt P23975)
MPO: Myeloperoxidase (MPO, Homo sapiens, UniProt P05164)
CHEK2: Serine/threonine-protein kinase Chk2 (CHEK2, Homo sapiens, UniProt O96017)

SMILES	target	test	system	setting	measurement	value
CNC(=O)[C@@]12C[C@@H]1[C@@H](n1cnc3c(Nc4ccccc4)nc(C#Cc4ccc(Cl)s4)nc31)[C@H](O)[C@@H]2O	SLC6A2	ligand displacement, radioligand		10 µM	inhibition	77%
Cc1cc(O)c(-c2ccc([C@@H](C)CN(C)C)cc2)c2c1[nH]c(=O)c1sccc12	Peripheral plasma membrane protein CASK (CASK, Homo sapiens, UniProt O14936)	cell-free assay, inhibitor		0.1 µM, lysate	inhibition	3.12%
NC/C(=C\F)COc1cccc(Cn2c(=S)[nH]c(=O)c3[nH]cnc32)c1	MPO	enzyme activity, inhibitor, fluorescence		3 µM	inhibition	99.7%
COc1ccc2oc(-c3ccc4nc(N)oc4c3)c/c(=N\c3ccccc3NC(=O)CCN)c2c1	CHEK2	binding		1 µM	remaining binding	76%
C1=C/COCc2cc(ccc2OCCN2CCCC2)Nc2nccc(n2)-c2cccc(c2)COC/1	Fibroblast growth factor receptor 1 (FGFR1, Homo sapiens, UniProt P11362)	binding		0.1 µM	remaining binding	88%
CSc1nc(NCCC2CC2)c2ncn([C@H]3[C@H](O)[C@H](O)[C@@H]4C[C@@H]43)c2n1	SLC6A2	ligand displacement, radioligand		10 µM	inhibition	5%
CC(C)OCCn1c(=S)[nH]c(=O)c2[nH]ccc21	MPO	enzyme activity, inhibitor		0.156 µM	remaining activity	93.7%
O[C@@H]1[C@H](O)[C@@H]2C[C@@H]2[C@H]1n1cnc2c(NCCC3CC3)ncnc21	SLC6A2	transporter uptake, inhibitor, radiometric	HEK293	10 µM	inhibition	0%
CCCCC(=O)Nc1ccc(-c2ccc3ncn(CCC)c(=O)c3c2)cn1	CHEK2	binding, competition with immobilised ligand		0.5 µM	remaining binding	96%
